Data on twelve compounds can be found in ChEMBL document CHEMBL2046298, “Lead optimization of purine based orally bioavailable Mps1 (TTK) inhibitors” (Bioorg Med Chem Lett, 2012).

Where only a bound is given, the exact number is not on record here.

Data set [1] can be described thus: Plasma concentration in CD-1 mouse at 10 mg/kg, po measured at 8 hrs. The data set is classed as ADME, organism-based. Also noted: dose 10 mg/kg, route oral. Put shortly: (§1)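 Abbreviated PK screen: CD-1 mice dosed orally at 10 mg/kg in DMA/PEG 400 solution; plasma levels determined at 4 and 8 h post-dose.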
Data set [2] can be described thus: Plasma concentration in CD-1 mouse at 10 mg/kg, po measured at 4 hrs. Format: ADME, organism-based. Also noted: dose 10 mg/kg, route oral. An outline of the steps:
as §1

Data set [3] in a line: Oral bioavailability in CD-1 mouse at 10 mg/kg. Format: ADME, organism-based. As to conditions: in vivo. Put shortly:
(§2)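 CD-1 mice given 10 mg/kg orally in a DMA/PEG 400 solution formulation; matched IV arm at 2.5 mg/kg in DMA/PEG 400 for %F.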

A short description of data set [4]: Cmax in CD-1 mouse at 10 mg/kg, po. Format: ADME, organism-based. Also noted: dose 10 mg/kg, route oral. As to conditions: in vivo. Put shortly: as §2
Data set [5] can be described thus: AUC in CD-1 mouse at 10 mg/kg, po. Details: dose 10 mg/kg, route oral. Format: ADME, organism-based. The settings on record: plasma. Put shortly: as §2
The nature of data set [6]: Apparent permeability of the compound by PAMPA. The data set is classed as ADME. In general terms: PAMPA measures passive passage across an artificial lipid membrane.

Compound `COc1cc(N2CCC(C(=O)N3CCOCC3)CC2)ccc1Nc1nc(NC2CCCCC2)c2nc[nH]c2n1` displayed a concentration at 8 h in data set [1] of 1.68 ng/mL. The compound also had a concentration at 4 h in data set [2] of 16.7 ng/mL.

A word on the bioavailability: it is dose-corrected exposure relative to a reference, in per cent. The compound `Cc1cc(N2CCOCC2)ccc1Nc1nc(NC2CCCCC2)c2nc[nH]c2n1` had a bioavailability in data set [3] of 20%.

Usually Cmax stands for the maximum level reached in the sampled fluid or tissue. Usually AUC stands for the area under the concentration-time curve, a measure of exposure. Read a low AUC as low exposure. In data set [4], `COc1cc(N2CCC(CC(=O)N3CCOCC3)CC2)ccc1Nc1nc(NC2CCCCC2)c2nc[nH]c2n1` had a Cmax of 1400 nM. This compound also returned a bioavailability in data set [3] of 23.1%. The same compound had a concentration at 8 h in data set [1] of 20.9 ng/mL. In addition, the concentration at 4 h in data set [2] amounted to 97 ng/mL. Further, in data set [5], the AUC is 1650 ng·h/mL.

Consider `COc1cc(N2CCN(C(=O)N3CCN(C)CC3)CC2)ccc1Nc1nc(NC2CCCCC2)c2[nH]cnc2n1`, for which the Papp entry in data set [6] is “impermeable”.

Take `COc1cc(N2CCC(N3CCOCC3)CC2)ccc1Nc1nc(NC2CCCCC2)c2nc[nH]c2n1`: in data set [4], the peak concentration (Cmax) amounted to 2600 nM. The bioavailability in data set [3] is 31%. The compound further showed a concentration at 8 h in data set [1] of 44.2 ng/mL. In data set [2], this compound had a concentration at 4 h of 105 ng/mL. The compound further came in with an area under the curve (AUC) in data set [5] of 1710 ng·h/mL.

For `COc1cc(N2CCC(CC(=O)N3CCC(N(C)C)C3)CC2)ccc1Nc1nc(NC2CCCCC2)c2nc[nH]c2n1` (stereo not drawn), the Papp result in data set [6] is listed as “impermeable”.

Turning to `COc1cc(N2CCN(C(=O)N3CCC(O)C3)CC2)ccc1Nc1nc(NC2CCCCC2)c2nc[nH]c2n1` (stereo not drawn), the Papp entry in data set [6] is listed as “impermeable”.

The compound `COc1cc(N2CCC(CN3CCOCC3)CC2)ccc1Nc1nc(NC2CCCCC2)c2nc[nH]c2n1` registered a Cmax in data set [4] of 2600 nM. The bioavailability in data set [3] is more than 83%. In data set [1], this compound displayed a concentration at 8 h of 187 ng/mL. The compound further yielded a concentration at 4 h in data set [2] of 435 ng/mL. In addition, the area under the curve (AUC) in data set [5] worked out at 10700 ng·h/mL.

Regarding `COc1cc(N2CCC(CC(=O)N3CCCC3)CC2)ccc1Nc1nc(NC2CCCCC2)c2nc[nH]c2n1`, in data set [4], the highest concentration (Cmax) was determined as 1800 nM. This compound had a bioavailability in data set [3] of 36%. In data set [1], the concentration at 8 h stood at 69.2 ng/mL. This compound also had a concentration at 4 h in data set [2] of 138 ng/mL. The compound further gave an AUC in data set [5] of 1770 ng·h/mL.

In data set [4], `COc1cc(N2CCC(CC(=O)N3CCN(C)CC3)CC2)ccc1Nc1nc(NC2CCCCC2)c2[nH]cnc2n1` registered a Cmax of 300 nM. Further, the bioavailability in data set [3] was determined as 6.9%. In addition, the concentration at 8 h in data set [1] was determined as 39.9 ng/mL. Further, the concentration at 4 h in data set [2] is 180 ng/mL. In data set [5], the AUC was 547 ng·h/mL.

In turn, `COc1cc(N2CCN(S(=O)(=O)CCCN3CCOCC3)CC2)ccc1Nc1nc(NC2CCCCC2)c2nc[nH]c2n1` registered a Cmax in data set [4] of 1000 nM. Further, the bioavailability in data set [3] was 17.9%. For the same compound, the concentration at 8 h in data set [1] was 17.5 ng/mL. Besides, the concentration at 4 h in data set [2] was determined as 156 ng/mL. For the same compound, the AUC in data set [5] was determined as 1730 ng·h/mL.

In data set [1], `COc1cc(N2CCN(Cc3ccccn3)CC2)ccc1Nc1nc(NC2CCCCC2)c2nc[nH]c2n1` showed a concentration at 8 h of 2.9 ng/mL. In data set [2], this compound gave a concentration at 4 h of 66.3 ng/mL.
